The text below walks through data of ChEMBL document CHEMBL1147807, “Identification of 2-acylaminothiophene-3-carboxamides as potent inhibitors of FLT3” (Bioorg Med Chem Lett, 2006).

As a reminder, the inhibition is the change of the read-out against control, counted positive when it falls. Usually IC50 stands for the concentration that gives 50% inhibition. The low end stands for inhibition by little substance, the high end for a need for much substance.

The structures appear in SMILES notation.

The target in experiment [1] is Cyclin-dependent kinase 7/ cyclin H (Homo sapiens) (UniProt P51946+P50613). The experiment can be described thus: Inhibition of human CDK7/cyclin H/MAT1 at 3 uM in presence of 10 uM ATP. The format is protein-complex assay. The gist of the method:
(§1)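 Selectivity panel run at a single compound concentration of 3 µM with 10 µM ATP. Read-out is % inhibition of each kinase. Values are averages of duplicate experiments.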

Experiment [2] has as its target Ribosomal protein S6 kinase alpha-1 (Homo sapiens) (UniProt Q15418). Put plainly: Inhibition of human Rsk1 at 3 uM in presence of 10 uM ATP. The gist of the method: as §1
Experiment [3] addresses BDNF/NT-3 growth factors receptor (Homo sapiens) (UniProt Q16620). The experiment can be described thus: Inhibition of human TrkB at 3 uM in presence of 10 uM ATP. The gist of the method: as §1
Experiment [4] deals with Tyrosine-protein kinase Lyn (Homo sapiens) (UniProt P07948). Put plainly: Inhibition of human Lyn at 3 uM in presence of 10 uM ATP. The essentials:
as §1

Experiment [5] deals with Tyrosine-protein kinase ABL1 (Homo sapiens) (UniProt P00519). The experiment can be described thus: Inhibition of human Abl kinase at 3 uM in presence of 10 uM ATP. The gist of the method:
as §1

Experiment [6] has as its target T1, Receptor-type tyrosine-protein kinase FLT3 (Homo sapiens, UniProt P36888).
T1 sequence (P36888 whole entry): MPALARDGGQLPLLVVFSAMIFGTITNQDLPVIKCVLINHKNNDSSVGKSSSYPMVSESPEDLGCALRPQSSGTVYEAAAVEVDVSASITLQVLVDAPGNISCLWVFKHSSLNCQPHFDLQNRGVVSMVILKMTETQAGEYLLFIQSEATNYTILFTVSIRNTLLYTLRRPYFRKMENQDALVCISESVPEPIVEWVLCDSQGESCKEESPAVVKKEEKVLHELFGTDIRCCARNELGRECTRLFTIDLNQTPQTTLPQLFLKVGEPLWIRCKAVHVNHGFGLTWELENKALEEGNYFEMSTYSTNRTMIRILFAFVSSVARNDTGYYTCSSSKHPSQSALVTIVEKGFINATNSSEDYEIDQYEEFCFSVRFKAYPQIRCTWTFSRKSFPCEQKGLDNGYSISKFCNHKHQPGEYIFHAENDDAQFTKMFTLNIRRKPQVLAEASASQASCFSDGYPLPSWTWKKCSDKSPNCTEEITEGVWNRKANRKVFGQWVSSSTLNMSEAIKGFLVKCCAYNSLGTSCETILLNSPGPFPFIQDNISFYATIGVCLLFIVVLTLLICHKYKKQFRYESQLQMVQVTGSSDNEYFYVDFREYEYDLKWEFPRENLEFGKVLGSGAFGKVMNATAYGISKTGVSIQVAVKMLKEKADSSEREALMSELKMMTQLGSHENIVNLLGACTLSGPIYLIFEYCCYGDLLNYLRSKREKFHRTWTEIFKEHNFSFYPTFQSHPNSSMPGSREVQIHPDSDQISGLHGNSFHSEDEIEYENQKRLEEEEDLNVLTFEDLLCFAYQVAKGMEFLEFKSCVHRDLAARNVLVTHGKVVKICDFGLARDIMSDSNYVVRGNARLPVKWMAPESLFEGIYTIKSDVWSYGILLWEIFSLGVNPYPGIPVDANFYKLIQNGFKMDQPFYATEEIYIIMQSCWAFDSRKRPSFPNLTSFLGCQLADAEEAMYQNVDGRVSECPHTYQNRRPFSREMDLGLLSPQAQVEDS
Put plainly: Inhibition of FLT3.

The target in experiment [7] is Tyrosine-protein kinase receptor UFO (Homo sapiens) (UniProt P30530). Put plainly: Inhibition of human Axl kinase at 3 uM in presence of 10 uM ATP. The essentials:
as §1

For another experiment, the species on record is Rattus norvegicus. The experiment can be described thus: Inhibition of rat AMPK at 3 uM in presence of 10 uM ATP. The essentials: as §1
For experiment [8], the target named is T2, Serine/threonine-protein kinase Chk1 (Homo sapiens) (UniProt O14757).
T2 sequence (whole entry): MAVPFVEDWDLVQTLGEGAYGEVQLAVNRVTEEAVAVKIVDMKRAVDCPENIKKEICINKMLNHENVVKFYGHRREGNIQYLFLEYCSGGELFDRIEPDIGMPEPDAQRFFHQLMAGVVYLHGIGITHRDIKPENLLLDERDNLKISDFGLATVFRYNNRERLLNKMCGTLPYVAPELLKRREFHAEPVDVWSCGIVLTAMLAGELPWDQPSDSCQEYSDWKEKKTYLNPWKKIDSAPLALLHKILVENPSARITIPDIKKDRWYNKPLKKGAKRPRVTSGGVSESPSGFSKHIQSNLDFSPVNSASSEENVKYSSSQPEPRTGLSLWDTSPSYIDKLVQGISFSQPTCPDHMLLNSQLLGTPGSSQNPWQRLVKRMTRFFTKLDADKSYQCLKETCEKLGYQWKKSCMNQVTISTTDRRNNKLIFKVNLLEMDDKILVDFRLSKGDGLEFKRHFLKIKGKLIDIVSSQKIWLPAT
The experiment can be described thus: Inhibition of human CHK1 at 3 uM in presence of 10 uM ATP. The essentials: as §1

Experiment [9] concerns the target Glycogen synthase kinase-3 beta (Homo sapiens) (UniProt P49841). The experiment can be described thus: Inhibition of human GSK3-beta at 3 uM in presence of 10 uM ATP. The essentials: as §1
For experiment [10], the target named is T3, Cytoplasmic tyrosine-protein kinase BMX (Homo sapiens) (UniProt P51813).
T3 sequence (whole entry): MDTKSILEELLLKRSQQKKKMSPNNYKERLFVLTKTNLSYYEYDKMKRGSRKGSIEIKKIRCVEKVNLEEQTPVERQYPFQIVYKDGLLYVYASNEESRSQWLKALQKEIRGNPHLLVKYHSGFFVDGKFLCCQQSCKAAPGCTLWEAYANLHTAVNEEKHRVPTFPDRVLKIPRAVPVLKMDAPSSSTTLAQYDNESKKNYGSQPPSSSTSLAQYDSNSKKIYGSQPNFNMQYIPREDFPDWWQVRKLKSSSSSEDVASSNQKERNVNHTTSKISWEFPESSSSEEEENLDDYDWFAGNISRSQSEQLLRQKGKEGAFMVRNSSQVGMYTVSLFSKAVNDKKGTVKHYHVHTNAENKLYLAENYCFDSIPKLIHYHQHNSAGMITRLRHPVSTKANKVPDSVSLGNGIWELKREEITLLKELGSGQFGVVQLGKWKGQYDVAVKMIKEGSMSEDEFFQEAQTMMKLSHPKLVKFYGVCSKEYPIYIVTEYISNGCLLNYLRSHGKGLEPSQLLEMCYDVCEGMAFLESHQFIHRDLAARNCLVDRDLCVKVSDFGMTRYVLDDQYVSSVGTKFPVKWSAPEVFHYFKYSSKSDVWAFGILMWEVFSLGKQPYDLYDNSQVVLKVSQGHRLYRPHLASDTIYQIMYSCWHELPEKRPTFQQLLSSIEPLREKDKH
Put plainly: Inhibition of human Bmx kinase at 3 uM in presence of 10 uM ATP. The gist of the method: as §1

In experiment [11] the target is Tyrosine-protein kinase BTK (Homo sapiens) (UniProt Q06187). The experiment can be described thus: Inhibition of human BTK kinase at 3 uM in presence of 10 uM ATP. The gist of the method: as §1
Tyrosine-protein kinase BTK (Homo sapiens), sequence (Q06187 whole entry): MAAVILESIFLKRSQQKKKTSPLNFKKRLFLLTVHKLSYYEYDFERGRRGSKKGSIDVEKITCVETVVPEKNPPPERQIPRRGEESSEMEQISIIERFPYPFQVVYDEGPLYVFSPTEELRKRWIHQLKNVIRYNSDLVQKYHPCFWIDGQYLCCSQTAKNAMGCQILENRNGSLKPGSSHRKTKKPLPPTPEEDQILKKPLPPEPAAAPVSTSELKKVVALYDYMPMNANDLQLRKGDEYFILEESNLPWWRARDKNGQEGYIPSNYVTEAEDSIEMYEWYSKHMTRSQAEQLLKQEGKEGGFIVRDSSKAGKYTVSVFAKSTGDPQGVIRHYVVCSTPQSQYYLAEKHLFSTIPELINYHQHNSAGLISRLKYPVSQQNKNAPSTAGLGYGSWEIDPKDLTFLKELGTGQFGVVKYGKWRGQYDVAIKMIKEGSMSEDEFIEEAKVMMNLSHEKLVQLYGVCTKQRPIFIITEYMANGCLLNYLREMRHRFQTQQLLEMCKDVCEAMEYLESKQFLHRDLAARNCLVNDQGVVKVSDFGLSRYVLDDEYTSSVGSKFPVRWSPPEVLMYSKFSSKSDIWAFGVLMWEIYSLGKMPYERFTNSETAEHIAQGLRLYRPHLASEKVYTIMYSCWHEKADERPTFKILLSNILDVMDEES
Experiment [12] deals with Tyrosine-protein kinase Fyn (Homo sapiens) (UniProt P06241). Put plainly: Inhibition of human Fyn at 3 uM in presence of 10 uM ATP. The gist of the method:
as §1

A further experiment relates to MV4-11. The experiment can be described thus: Antiproliferative activity against human MV4-11 cells.

Tyrosine-protein kinase receptor UFO (Homo sapiens), sequence (P30530 whole entry): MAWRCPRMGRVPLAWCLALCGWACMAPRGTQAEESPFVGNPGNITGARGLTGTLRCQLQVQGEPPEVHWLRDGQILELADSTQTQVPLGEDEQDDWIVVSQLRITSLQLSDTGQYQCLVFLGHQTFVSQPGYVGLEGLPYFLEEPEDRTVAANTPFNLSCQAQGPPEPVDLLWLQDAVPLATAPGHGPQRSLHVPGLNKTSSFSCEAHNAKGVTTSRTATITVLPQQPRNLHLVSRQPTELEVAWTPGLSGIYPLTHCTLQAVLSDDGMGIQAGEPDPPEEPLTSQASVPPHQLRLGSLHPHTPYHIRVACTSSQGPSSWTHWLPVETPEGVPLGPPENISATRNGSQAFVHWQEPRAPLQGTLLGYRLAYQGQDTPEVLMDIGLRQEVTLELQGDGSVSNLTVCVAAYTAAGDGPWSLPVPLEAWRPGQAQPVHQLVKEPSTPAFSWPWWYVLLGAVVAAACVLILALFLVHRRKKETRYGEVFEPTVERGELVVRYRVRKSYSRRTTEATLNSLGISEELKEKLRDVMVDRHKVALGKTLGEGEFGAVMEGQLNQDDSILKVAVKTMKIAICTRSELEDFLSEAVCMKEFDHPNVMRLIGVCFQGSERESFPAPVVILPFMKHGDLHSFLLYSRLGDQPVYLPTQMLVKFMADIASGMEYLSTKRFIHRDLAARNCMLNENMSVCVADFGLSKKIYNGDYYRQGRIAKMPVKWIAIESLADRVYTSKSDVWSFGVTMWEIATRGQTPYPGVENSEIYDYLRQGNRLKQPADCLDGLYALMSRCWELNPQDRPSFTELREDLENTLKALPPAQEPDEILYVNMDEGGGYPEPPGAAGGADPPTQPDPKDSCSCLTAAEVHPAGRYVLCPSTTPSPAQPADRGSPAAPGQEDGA
BDNF/NT-3 growth factors receptor (Homo sapiens), sequence (Q16620 32-822 limits assumed): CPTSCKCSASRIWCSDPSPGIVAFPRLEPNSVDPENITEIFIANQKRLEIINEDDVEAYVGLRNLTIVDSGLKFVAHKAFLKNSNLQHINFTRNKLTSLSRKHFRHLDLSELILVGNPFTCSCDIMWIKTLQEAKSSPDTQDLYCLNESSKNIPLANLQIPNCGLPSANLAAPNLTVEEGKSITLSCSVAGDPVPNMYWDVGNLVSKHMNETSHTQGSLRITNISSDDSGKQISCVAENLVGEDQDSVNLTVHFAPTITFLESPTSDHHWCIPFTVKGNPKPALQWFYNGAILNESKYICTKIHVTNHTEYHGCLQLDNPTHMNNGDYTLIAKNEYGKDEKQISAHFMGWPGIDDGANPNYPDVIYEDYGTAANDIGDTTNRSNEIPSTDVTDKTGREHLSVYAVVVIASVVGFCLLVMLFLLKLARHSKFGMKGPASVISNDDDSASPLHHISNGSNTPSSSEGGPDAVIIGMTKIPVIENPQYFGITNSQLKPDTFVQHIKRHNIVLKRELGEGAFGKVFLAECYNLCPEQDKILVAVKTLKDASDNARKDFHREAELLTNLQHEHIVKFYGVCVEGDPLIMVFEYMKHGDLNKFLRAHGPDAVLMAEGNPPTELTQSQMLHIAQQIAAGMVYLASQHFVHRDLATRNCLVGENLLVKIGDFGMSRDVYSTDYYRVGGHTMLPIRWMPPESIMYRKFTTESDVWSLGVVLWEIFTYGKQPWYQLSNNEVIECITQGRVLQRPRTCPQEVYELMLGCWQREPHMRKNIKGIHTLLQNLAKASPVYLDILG
Tyrosine-protein kinase ABL1 (Homo sapiens), sequence (P00519 whole entry): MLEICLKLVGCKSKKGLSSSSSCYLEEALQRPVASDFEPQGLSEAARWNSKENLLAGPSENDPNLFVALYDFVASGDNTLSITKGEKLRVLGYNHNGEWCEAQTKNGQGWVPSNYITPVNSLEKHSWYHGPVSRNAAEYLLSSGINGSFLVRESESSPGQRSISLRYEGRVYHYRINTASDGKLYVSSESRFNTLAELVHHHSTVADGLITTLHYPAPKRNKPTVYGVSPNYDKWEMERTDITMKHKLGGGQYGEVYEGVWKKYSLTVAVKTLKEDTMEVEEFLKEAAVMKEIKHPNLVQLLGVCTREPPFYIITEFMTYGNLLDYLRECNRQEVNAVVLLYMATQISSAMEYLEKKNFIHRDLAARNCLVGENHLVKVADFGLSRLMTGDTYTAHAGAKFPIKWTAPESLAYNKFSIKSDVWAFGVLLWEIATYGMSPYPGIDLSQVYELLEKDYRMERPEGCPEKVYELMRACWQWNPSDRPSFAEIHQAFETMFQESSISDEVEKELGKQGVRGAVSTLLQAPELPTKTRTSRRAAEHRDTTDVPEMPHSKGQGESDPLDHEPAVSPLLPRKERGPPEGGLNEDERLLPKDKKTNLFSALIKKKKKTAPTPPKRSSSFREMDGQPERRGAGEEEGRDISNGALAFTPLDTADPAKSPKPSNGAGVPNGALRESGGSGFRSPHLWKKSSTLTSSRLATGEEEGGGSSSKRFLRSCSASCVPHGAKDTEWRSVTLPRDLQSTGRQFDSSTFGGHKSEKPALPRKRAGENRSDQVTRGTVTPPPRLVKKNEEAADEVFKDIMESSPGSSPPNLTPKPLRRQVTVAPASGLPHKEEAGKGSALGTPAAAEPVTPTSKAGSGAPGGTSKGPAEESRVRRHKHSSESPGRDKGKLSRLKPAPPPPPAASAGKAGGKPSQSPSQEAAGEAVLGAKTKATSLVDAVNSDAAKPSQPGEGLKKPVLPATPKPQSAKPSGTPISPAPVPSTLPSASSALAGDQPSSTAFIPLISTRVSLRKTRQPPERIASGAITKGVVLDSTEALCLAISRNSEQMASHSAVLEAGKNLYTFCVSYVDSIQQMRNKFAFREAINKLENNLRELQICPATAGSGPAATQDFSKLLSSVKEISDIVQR
Ribosomal protein S6 kinase alpha-1 (Homo sapiens), sequence (Q15418 whole entry): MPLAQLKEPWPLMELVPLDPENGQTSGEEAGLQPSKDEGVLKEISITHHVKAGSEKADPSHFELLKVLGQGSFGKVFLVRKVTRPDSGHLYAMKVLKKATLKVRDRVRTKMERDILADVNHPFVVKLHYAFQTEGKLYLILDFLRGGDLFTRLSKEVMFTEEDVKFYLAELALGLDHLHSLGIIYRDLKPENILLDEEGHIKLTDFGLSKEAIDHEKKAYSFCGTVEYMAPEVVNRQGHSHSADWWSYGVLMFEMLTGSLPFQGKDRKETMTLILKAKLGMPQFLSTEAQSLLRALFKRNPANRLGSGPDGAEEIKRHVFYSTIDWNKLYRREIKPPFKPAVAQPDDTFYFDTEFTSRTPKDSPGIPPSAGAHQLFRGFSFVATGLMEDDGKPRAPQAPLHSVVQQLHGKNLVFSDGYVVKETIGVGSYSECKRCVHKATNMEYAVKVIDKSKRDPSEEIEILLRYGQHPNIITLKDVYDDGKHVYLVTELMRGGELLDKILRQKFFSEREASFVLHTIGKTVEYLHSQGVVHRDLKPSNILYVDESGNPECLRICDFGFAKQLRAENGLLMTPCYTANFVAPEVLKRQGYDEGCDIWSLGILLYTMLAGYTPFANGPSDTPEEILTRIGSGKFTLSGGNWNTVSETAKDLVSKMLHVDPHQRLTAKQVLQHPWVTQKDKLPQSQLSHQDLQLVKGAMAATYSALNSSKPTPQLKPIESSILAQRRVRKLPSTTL
Tyrosine-protein kinase Fyn (Homo sapiens), sequence (P06241 2-537 limits assumed): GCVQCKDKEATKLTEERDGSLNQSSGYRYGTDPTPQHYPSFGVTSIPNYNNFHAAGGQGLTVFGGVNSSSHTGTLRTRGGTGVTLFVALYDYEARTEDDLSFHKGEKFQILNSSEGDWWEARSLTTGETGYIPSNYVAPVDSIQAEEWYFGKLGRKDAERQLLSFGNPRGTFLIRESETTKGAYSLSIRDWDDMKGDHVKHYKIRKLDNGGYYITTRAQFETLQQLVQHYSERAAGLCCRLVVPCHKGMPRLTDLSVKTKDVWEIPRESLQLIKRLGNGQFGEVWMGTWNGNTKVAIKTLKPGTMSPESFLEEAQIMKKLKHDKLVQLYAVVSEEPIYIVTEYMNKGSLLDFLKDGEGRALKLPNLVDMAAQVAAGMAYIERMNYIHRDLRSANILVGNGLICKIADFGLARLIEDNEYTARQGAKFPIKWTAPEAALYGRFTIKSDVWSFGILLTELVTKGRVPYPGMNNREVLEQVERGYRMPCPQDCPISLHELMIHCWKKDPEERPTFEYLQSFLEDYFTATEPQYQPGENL

Take `COc1ccc(C(=O)Nc2sc3c(c2C(N)=O)CCCC3)cc1OC`: the inhibition in experiment [1] was -1%; in [2], 3%; in [3], 39%; in experiment [4], 21%; in experiment [5], 21%; in experiment [7], -10%. In addition, the inhibition was -4% in the experiment listed under Rattus norvegicus; -7% in experiment [8]; -2% in [9]; 9% in [10]; 14% in experiment [11]; 33% in experiment [12]. The IC50 in experiment [6] came to 42 nM; in the experiment on MV4-11, 340 nM.
